1 compound from ChEMBL document CHEMBL1955811, “Inhibition of colony-stimulating-factor-1 signaling in vivo with the orally bioavailable cFMS kinase inhibitor GW2580” (Proc Natl Acad Sci U S A, 2005) can be followed below.

The target in data set [1] is Protein kinase C alpha type (Homo sapiens, UniProt P17252). Kind of data set: Inhibition of human PKCa catalytic domain after by scintillation counting. The method, boiled down:
(§1)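 Catalytic domains of the human kinases were expressed, isolated and assayed with ATP and the appropriate substrate. Compound was tested as a 10- to 12-point dose-response up to a maximal 20 μM.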

The subject of the next data set is NCI-N87. Kind of data set: Growth inhibition of serum-stimulated human NCI-N87 cells after 3 days by spectrophotometry. Format: functional, cell-based. The following applies: NCI-N87, 72 h. The essentials:
(§2)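 Cells cultured so that added serum or growth factor gave linear growth. Compound tested as a 10- to 12-point dose-response with a top concentration of 20 μM.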

The test system of data set [2] is NFS-60. Kind of data set: Growth inhibition of CSF1-stimulated mouse M-NFS-60 cells at 0.7 uM after 3 days by spectrophotometry. Format: functional.
In data set [3] the test system is Osteoclast. Kind of data set: Inhibition of human osteoclast degradation of bone assessed as reduction in 23C6(+) cells with more than 3 nuclei per cm2 of bone at 1 uM after 3 days by immunocytochemistry (reference value: 854 +/- 122 cells/cm2 of bone). Format: functional.
Data set [4] has as its system Osteoclast. Put plainly: Inhibition of human osteoclast degradation of bone assessed as reduction in 23C6(+) cells with more than 3 nuclei per cm2 of bone at 3 uM after 3 days by immunocytochemistry (reference value: 854 +/- 122 cells/cm2 of bone). Format: functional.
The subject of another data set is Mus musculus. Put plainly: Inhibition of thioglycolate-induced macrophage influx into peritoneal cavity in mouse at 20 to 80 mg/kg, po BID. Format: functional, organism-based. Particulars: TDE = time-dependent effect. The method, boiled down: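 Female C3H/HEN mice (22-26 g) were dosed orally with compound suspended in 0.5% hydroxypropylmethylcellulose/0.1% Tween 80 (0.2 ml per mouse). Thioglycolate (1.5 ml) was injected i.p. on day 0. On day 4, the peritoneum was lavaged with 5 ml cold PBS containing 40 units/ml heparin, and cells were counted by hemocytometer in 0.1% crystal violet. Data are mean ± SEM; Dunnett's test.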

A further data set is filed under the species Rattus norvegicus. Put plainly: Inhibition of PTH-induced Wistar rat calvarial bone degradation assessed as reduction in DPPD level in media at 1 to 100 uM after 48 hrs. The format is functional. The method, boiled down: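 Rat calvaria incubated with PTH plus compound for two consecutive 48-h periods. Medium from the second period assayed for deoxypyridinoline crosslinks (DPPD).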

Data set [5] in a line: Cmax in mouse at 20 mg/kg, po. The format is ADME, organism-based. The arrangement: dose 20 mg/kg, route oral. Particulars: in vivo. The essentials:
(§3)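 Female mice given single oral doses (20 or 80 mg/kg) in 0.5% HPMC/0.1% Tween 80. Three mice killed with CO2 per time point; plasma extracted with isopropyl alcohol/acetonitrile, then vortexed, sonicated and centrifuged. Quantified by LC/MS (APCI positive mode, multiple-reaction monitoring) against a standard curve prepared in plasma.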

In data set [6] the target is T1, Protein kinase C zeta type (Homo sapiens, UniProt Q05513).
T1 sequence (Q05513 whole entry): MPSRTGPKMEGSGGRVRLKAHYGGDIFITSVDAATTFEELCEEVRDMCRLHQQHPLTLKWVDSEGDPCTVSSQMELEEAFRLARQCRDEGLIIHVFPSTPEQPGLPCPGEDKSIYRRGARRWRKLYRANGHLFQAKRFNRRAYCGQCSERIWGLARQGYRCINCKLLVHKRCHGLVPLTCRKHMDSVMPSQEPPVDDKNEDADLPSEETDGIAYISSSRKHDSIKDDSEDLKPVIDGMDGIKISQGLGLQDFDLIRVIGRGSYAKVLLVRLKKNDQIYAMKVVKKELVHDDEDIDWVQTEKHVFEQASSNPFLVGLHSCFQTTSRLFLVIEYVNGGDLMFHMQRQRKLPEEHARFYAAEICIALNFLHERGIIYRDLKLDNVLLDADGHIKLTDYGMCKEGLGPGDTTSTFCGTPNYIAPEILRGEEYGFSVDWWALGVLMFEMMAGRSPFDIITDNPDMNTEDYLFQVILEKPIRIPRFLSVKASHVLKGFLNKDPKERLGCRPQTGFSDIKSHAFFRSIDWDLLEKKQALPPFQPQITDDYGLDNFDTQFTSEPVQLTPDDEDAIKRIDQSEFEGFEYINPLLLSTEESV
Put plainly: Inhibition of human His-tagged PKCz using biotin-(amino hexanoic acid)-FKLKRKGSFKKFA-CONH2 as substrate after 40 mins by scintillation proximity assay. The essentials: as §1
(SPA uses beads or plates that emit light when radiolabelled molecules are held near them.)

Data set [7] deals with Monocyte. Put plainly: Effect on LPS-induced TNF production in human monocytes at 0.03906 to 20 uM preincubated for 30 mins before LPS stimulation measured after 20 hrs by ELISA. The format is functional, cell-based. For orientation: ELISA stands for enzyme-linked immunosorbent assay.
For data set [8], the system named is Osteoclast. Kind of data set: Inhibition of human osteoclast degradation of bone assessed as reduction in actin ring formation per cm2 of bone at 3 uM after 3 days by immunocytochemistry (reference value: 1546 +/- 232 /cm2 of bone). The format is functional.
Data set [9] deals with NFS-60. Put plainly: Antitumor activity in mouse M-NFS-60 cells allografted in po dosed CD-1 nude mouse assessed as inhibition of tumor cell growth in peritoneal cavity compound starting 1 hr before challenge twice a day for 4 days measured after 4 days. The format is functional, organism-based. The essentials: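 CD-1 nude female mice (22-26 g); 1 × 10^7 M-NFS-60 cells in PBS injected i.p. Oral dosing b.i.d. at 20 and 80 mg/kg as a suspension in 0.5% hydroxypropylmethylcellulose/0.1% Tween 80 (0.2 ml per mouse), starting 1 h before cell injection. Peritoneal cells recovered by cold PBS-heparin lavage on day 4 and counted by hemocytometer after crystal violet dilution. Mean ± SEM; Dunnett's test.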

The test system of the next data set is Macrophage. Put plainly: Effect on LPS-induced TNF production in CSF-1-stimulated human macrophages at 0.03906 to 20 uM preincubated for 30 mins before LPS stimulation measured after 20 hrs by ELISA. The format is functional, cell-based.
For data set [10], the system named is Osteoclast. Put plainly: Inhibition of human osteoclast degradation of bone assessed as bone slice resorbed at 3 uM after 3 days by immunocytochemistry (reference value: 26.6 +/- 4.7 %). Format: functional. Particulars: 72 h.
Data set [11] in a line: Protein binding in cell-culture media with rat plasma at 3 uM. Format: ADME, cell-free. The following applies: read-out: PB (converted). The method, boiled down:
(§4)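 Compound at 3 μM was added to triplicate samples and incubated 1 h at 37°C. Samples were centrifuged through a 30,000-MW filter (1,500 × g, 15 min, 4°C). Percent bound was calculated from compound concentrations in the filtrate and retentate.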

Another data set concerns PBMC. Put plainly: Effect on LPS-induced TNF production in human PBMC at 0.03906 to 20 uM preincubated for 30 mins before LPS stimulation measured after 20 hrs by ELISA. The format is functional, cell-based.
Another data set has as its system A549. Put plainly: Growth inhibition of serum-stimulated human A549 cells after 3 days by spectrophotometry. Format: functional, cell-based. The following applies: A549, 72 h. The essentials:
as §2

Data set [12] is described as follows: Cmax in mouse at 80 mg/kg, po. Format: ADME, organism-based. On the set-up: dose 80 mg/kg, route oral. The following applies: in vivo. The method, boiled down: as §3
Data set [13] has as its system Osteoclast. Put plainly: Inhibition of human osteoclast degradation of bone assessed as reduction in 23C6(+) cells with more than 3 nuclei per cm2 of bone at 10 uM after 3 days by immunocytochemistry (reference value: 854 +/- 122 cells/cm2 of bone). Format: functional.
Data set [14] in a line: Protein binding in cell-culture media with mouse plasma at 3 uM. Format: ADME, cell-free. Particulars: read-out: PB (converted). The method, boiled down:
as §4

Data set [15] concerns Monocyte. Kind of data set: Inhibition of GMCSF-stimulated growth of freshly isolated human monocytes at 1 uM preincubated for 30 mins before inducer addition measured after 5 days by WST-1 method. The format is functional. Particulars: read-out: GI. A general note: Tetrazolium dyes change colour on reduction, which living cells bring about.
In data set [16] the test system is Peritoneal macrophage cell. Put plainly: Effect on LPS-induced IL-6 production in mouse intraperitoneal macrophages pretreated with CSF-1 at 0.03906 to 20 uM compound incubated for 30 mins before LPS stimulation measured after 20 hrs by ELISA. Format: functional, cell-based.

Structures are written as SMILES. Calls of active or inactive are those of the source. No cut-off for these calls is given here.

For orientation: IC50 means the concentration at which inhibition is half-maximal. Read a low IC50 as higher potency. In general, Cmax refers to the highest concentration seen after dosing. Turning to `COc1ccc(COc2ccc(Cc3cnc(N)nc3N)cc2OC)cc1` [GW632580X], the half-inhibitory concentration (IC50) in [1] was more than 13 µM; in the data set on NCI-N87 it was more than 30 µM; in data set [6] it was more than 24 µM; with A549 it was more than 30 µM. The “growth inhibition (GI)” value in the data set with NFS-60 [2] is “Active”. In addition, the Activity in the data set on Osteoclast [3] was 244 /cm2; with Osteoclast [4] it was 120 /cm2; in the data set with Osteoclast [8] it was 148 /cm2; in the data set on Osteoclast [13] it was 34 /cm2. Also, in the data set with Mus musculus, the inhibition result was “tde”. Further, the inhibition entry in the data set listed under Rattus norvegicus is “Active”. Also, the maximum concentration (Cmax) was 50 nM in [5] and 5600 nM in [12]. In addition, the outcome (in the data set on Monocyte [7]; in the data set with Macrophage; with PBMC; in data set [16]) was inactive. Further, the “growth inhibition (GI)” value in the data set with NFS-60 [9] was “Dose-dependent effect”. Also, the bone resorption (%) at 3 µM in the data set on Osteoclast [10] is 1.5%. The fraction unbound at 3 µM in data set [11] was 0.05; in data set [14], 0.07. In addition, in the data set on Monocyte [15], the inhibition of growth at 1 µM was determined as 80%.
